Published values collected from several papers.
Lines come from different studies, so protocols differ.
Target: MAP kinase-interacting serine/threonine-protein kinase 2 (MKNK2, Homo sapiens, UniProt Q9HBH9)

Cc1ccc(NC(=O)c2ccnc(C(F)(F)F)c2)cc1-c1cc(OCCO)nc(N2CCOCC2)c1  remaining binding (binding; competition with immobilised ligand; 1 µM): 79%
C1=C/COCc2cc(ccc2OCCN2CCCC2)Nc2nccc(n2)-c2cccc(c2)COC/1  remaining binding (binding; 0.1 µM): 59%
CN1CCN(C(=O)c2ccc(NC(=O)Nc3ccc(N(C)c4ccnc(Nc5ccc(CS(C)(=O)=O)cc5)n4)cc3)cc2)CC1  remaining binding (binding; competition with immobilised ligand; 1 µM): 4.2%
CC(C)S(=O)(=O)c1ccc2nccc(Nc3ccc4sc(C5CCCC5)nc4c3)c2c1  activity vs control (enzyme activity; inhibitor; 1 µM): 101%
COc1ccc2oc(-c3ccc4nc(N)oc4c3)c/c(=N\c3ccccc3NC(=O)CCN)c2c1  remaining binding (binding; 1 µM): 93%
C=CC(=O)N1CCC([C@@H]2CCNc3c(C(N)=O)c(-c4ccc(Oc5ccccc5)cc4)nn32)CC1  inhibition (enzyme activity; inhibitor; 1 µM): 22%
CCCCC(=O)Nc1ccc(-c2ccc3ncn(CCC)c(=O)c3c2)cn1  remaining binding (binding; competition with immobilised ligand; 0.5 µM): 100%
N#Cc1ccc(NC(=O)Nc2ccccc2)cc1  remaining binding (cell-free assay; competition with immobilised ligand; 25 µM): 46%
CO[C@@H]1[C@H](N(C)C(=O)c2ccccc2)C[C@H]2O[C@]1(C)n1c3ccccc3c3c4c(c5c6ccccc6n2c5c31)C(=O)NC4  inhibition (enzyme activity; inhibitor; 1 µM): 30%
